For one test, the system named is A2780. In words: Antiproliferative activity against human A2780 cells after 2 days by Alamar Blue assay. The note with it: A2780, 48 h. It is filed as functional, cell-based. In short, it runs like this: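 Drug-sensitive human ovarian cancer cell line; samples delivered in 1 μL of 100% DMSO per well rather than 20 μL of 1:1 DMSO–H2O. Otherwise run by a previously reported protocol.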
(The colour change of resazurin is a common sign of viable cells or microbes.)

A further test has as its system NCI-H460. As to the kind of experiment: Antiproliferative activity against human H460 cells after 96 hrs by Cell Titre-Glo luminescent assay. It is filed as functional, cell-based. As to conditions: NCI-H460, 96 h.

Bounds are passed on as bounds.

With `COc1cccc2c1-c1nccc3ccnc(c13)C2=O`, the results for the IC50 in the test with A2780 and in the test on NCI-H460 were 10.3 µM and 0.57 µM, respectively.
Regarding `c1ccc2c(c1)-c1nccc3ccnc-2c13` [EUPOLAURIDINE], the IC50 – broadly, the concentration at which inhibition is half-maximal – in the test with A2780 was 35.7 µM; in the test on NCI-H460, above 100 µM.
The corresponding values for `COc1ccc2c(c1)-c1c3c-2nccc3cc[n+]1[O-]` are 54.3 µM and above 10 µM.
For the molecule `[O-][n+]1ccc2ccnc3c2c1-c1ccccc1-3`, the half-maximal inhibitory concentration (IC50) was 3.5 µM in the test with A2780 and 1.77 µM in the test with NCI-H460.
For the molecule `Oc1ccc2c(c1)-c1nccc3ccnc-2c13`, the IC50 in the test with A2780 is 12.7 µM; with NCI-H460, above 10 µM.
In the case of `O=C1c2ccccc2-c2nccc3ccnc1c23` [SAMPANGINE], the IC50 was 0.6 µM with A2780 and 0.58 µM in the test with NCI-H460.
Turning to `COc1ccc2c(c1)-c1nccc3ccnc-2c13`, the figures for the IC50 in the test on A2780 and with NCI-H460 were 11.1 µM and above 10 µM, respectively.
Take `COc1ccc2c(c1)-c1nccc3cc[n+]([O-])c-2c13`: the IC50 is 50.3 µM with A2780 and above 100 µM in the test with NCI-H460.

(Values after ChEMBL document CHEMBL1799940, “Isolation and synthesis of antiproliferative eupolauridine alkaloids of Ambavia gerrardii from the Madagascar Dry Forest” (J Nat Prod, 2011).)
